Results: ChEMBL document CHEMBL1806473, “Structure-based optimization of click-based histone deacetylase inhibitors” (Eur J Med Chem, 2011)

Columns and labels:
U-251 [1] = experiment: Antiproliferative activity against human U251 cells by SRB assay; assay type: functional
Outline: (§1)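 Cell growth was tested in the NIH in vitro disease-oriented human tumor cell line screen, which NCI ran for these compounds. Compounds were tested at five concentrations (100, 10, 1.0, 0.1 and 0.01 μM), and growth was read by SRB signal. GI50 is the drug concentration that reduces growth of treated cells to half that of control cells during drug incubation.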

UACC-62 [2] = experiment: Antiproliferative activity against human UACC62 cells by SRB assay; assay type: functional; outline: as §1
SF-268 = experiment: Antiproliferative activity against human SF268 cells by SRB assay; assay type: functional
Outline: (§2)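 Tested in the NCI in vitro human tumor cell line screen, run by the National Cancer Institute. Each compound was given at five concentrations (100, 10, 1.0, 0.1 and 0.01 μM). GI50 is the drug concentration that reduces growth of treated cells to half that of control cells during drug incubation, judged from the SRB signal.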

A549 = experiment: Cytotoxicity against human A549 cells; assay type: cell-based
Outline: (§3)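 Tested in the NCI in vitro disease-oriented human tumour cell line screen, with screening performed by NCI. Growth was read by SRB signal over the drug incubation period at five concentrations: 100, 10, 1.0, 0.1 and 0.01 μM. GI50 is the concentration that reduces growth of treated cells to half that of control cells.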

SN12C [3] = experiment: Cytotoxicity against human SN12C cells; assay type: cell-based
Outline: (§4)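 Screened by NCI in its in vitro disease-oriented human tumour cell line panel. Compounds tested at five concentrations (100, 10, 1.0, 0.1 and 0.01 μM). Growth read by sulforhodamine B (SRB) signal. GI50 is the concentration reducing growth of treated cells to half that of control cells during the drug incubation.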

UACC-62 [4] = experiment: Cytotoxicity against human UACC62 cells; assay type: cell-based; outline: as §4
OVCAR-3 = experiment: Antiproliferative activity against human OVCAR3 cells by SRB assay; assay type: functional; outline: as §2
HCC 2998 [5] = experiment: Antiproliferative activity against human HCC2998 cells by SRB assay; assay type: functional; outline: as §2
SF-539 = experiment: Antiproliferative activity against human SF539 cells by SRB assay; assay type: functional; outline: as §2
KM12 = experiment: Cytotoxicity against human KM12 cells; assay type: cell-based
TK-10 = experiment: Cytotoxicity against human TK10 cells; assay type: cell-based; outline: as §4
IGROV-1 [6] = experiment: Cytotoxicity against human IGROV1 cells; assay type: cell-based
RPMI-8226 [7] = experiment: Antiproliferative activity against human RPMI8226 cells by SRB assay; assay type: functional; outline: as §2
MDA-MB-231 [8] = experiment: Antiproliferative activity against human MDA-MB-231 cells by SRB assay; assay type: functional; outline: as §2
NCI-H322M = experiment: Cytotoxicity against human NCI-H322M cells; assay type: cell-based
SN12C [9] = experiment: Antiproliferative activity against human SN12C cells by SRB assay; assay type: functional; outline: as §2
OVCAR-4 = experiment: Antiproliferative activity against human OVCAR4 cells by SRB assay; assay type: functional; outline: as §2
PC-3 = experiment: Antiproliferative activity against human PC3 cells by SRB assay; assay type: functional; outline: as §2
U-251 [10] = experiment: Cytotoxicity against human U251 cells; assay type: cell-based; outline: as §4
MDA-MB-468 [11] = experiment: Antiproliferative activity against human MDA-MB-468 cells by SRB assay; assay type: functional; outline: as §2
HCC 2998 [12] = experiment: Cytotoxicity against human HCC2998 cells; assay type: cell-based; outline: as §3
MDA-MB-231 [13] = experiment: Cytotoxicity against human MDA-MB-231 cells; assay type: functional; outline: as §3
M14 [14] = experiment: Antiproliferative activity against human M14 cells by SRB assay; assay type: functional; outline: as §2
SW-620 = experiment: Antiproliferative activity against human SW620 cells by SRB assay; assay type: functional; outline: as §1
RXF 393 = experiment: Cytotoxicity against human RXF393 cells; assay type: cell-based; outline: as §3
ACHN = experiment: Antiproliferative activity against human ACHN cells by SRB assay; assay type: functional; outline: as §2
NCI-H23 = experiment: Cytotoxicity against human NCI-H23 cells; assay type: cell-based
NCI/ADR-RES [15] = experiment: Antiproliferative activity against human NCI/ADR-RES cells by SRB assay; assay type: functional; outline: as §2
K562 [16] = experiment: Cytotoxicity against human K562 cells; assay type: cell-based
NCI-H522 = experiment: Cytotoxicity against human NCI-H522 cells; assay type: cell-based; outline: as §3
NCI/ADR-RES [17] = experiment: Cytotoxicity against human NCI/ADR-RES cells; assay type: cell-based; outline: as §3
MOLT-4 [18] = experiment: Cytotoxicity against human MOLT4 cells; assay type: cell-based
DU-145 = experiment: Antiproliferative activity against human DU145 cells by SRB assay; assay type: functional; outline: as §2
EKVX = experiment: Antiproliferative activity against human EKVX cells by SRB assay; assay type: functional; outline: as §2
K562 [19] = experiment: Antiproliferative activity against human K562 cells by SRB assay; assay type: functional; outline: as §2
CAKI-1 = experiment: Antiproliferative activity against human Caki1 cells by SRB assay; assay type: functional; outline: as §2
786-0 [20] = experiment: Cytotoxicity against human 786-0 cells; assay type: cell-based
HL-60(TB) = experiment: Cytotoxicity against human HL-60(TB) cells; assay type: cell-based
SR = experiment: Cytotoxicity against human SR cells; assay type: cell-based; outline: as §4
SNB-19 = experiment: Antiproliferative activity against human SNB19 cells by SRB assay; assay type: functional; outline: as §2
HOP-62 = experiment: Cytotoxicity against human HOP62 cells; assay type: cell-based; outline: as §3
IGROV-1 [21] = experiment: Antiproliferative activity against human IGROV1 cells by SRB assay; assay type: functional; outline: as §2
A498 = experiment: Antiproliferative activity against human A498 cells by SRB assay; assay type: functional; outline: as §2
OVCAR-8 = experiment: Cytotoxicity against human OVCAR8 cells; assay type: cell-based
MDA-MB-435 = experiment: Antiproliferative activity against human MDA-MB-435 cells by SRB assay; assay type: functional; outline: as §2
MCF7 = experiment: Antiproliferative activity against human MCF7 cells by SRB assay; assay type: functional; outline: as §2
[22] = Cytotoxicity against human Hs 578T cells; assay type: cell-based
786-0 [23] = experiment: Antiproliferative activity against human 786-0 cells by SRB assay; assay type: functional; outline: as §2
M14 [24] = experiment: Cytotoxicity against human M14 cells; assay type: cell-based
RPMI-8226 [25] = experiment: Cytotoxicity against human RPMI8226 cells; assay type: cell-based; outline: as §3
HCT-15 = experiment: Antiproliferative activity against human HCT15 cells by SRB assay; assay type: functional; outline: as §2
CCRF-CEM = experiment: Antiproliferative activity against human CCRF-CEM cells by SRB assay; assay type: functional; outline: as §2
MOLT-4 [26] = experiment: Antiproliferative activity against human MOLT4 cells by SRB assay; assay type: functional; outline: as §2
COLO 205 = experiment: Antiproliferative activity against human COLO205 cells by SRB assay; assay type: functional; outline: as §2
HCT-116 = experiment: Antiproliferative activity against human HCT116 cells by SRB assay; assay type: functional; outline: as §2
HT-29 = experiment: Cytotoxicity against human HT-29 cells; assay type: cell-based; outline: as §3
MDA-MB-468 [27] = experiment: Cytotoxicity against human MDA-MB-468 cells; assay type: cell-based; outline: as §3

SMILES: O=C(/C=C/c1cn(C(/C=C/c2ccccc2)Cc2ccccc2)nn1)NO (centres undefined)
- GI50 (U-251 [1]): 948 nM
- GI50 (UACC-62 [2]): 898 nM
- GI50 (SF-268): 1220 nM
- LC50 (A549): 64600 nM
- LC50 (SN12C [3]): > 100000 nM
- LC50 (UACC-62 [4]): 6340 nM
- GI50 (OVCAR-3): 1160 nM
- GI50 (HCC 2998 [5]): 1240 nM
- GI50 (SF-539): 1140 nM
- LC50 (KM12): 34200 nM
- LC50 (TK-10): 12900 nM
- LC50 (IGROV-1 [6]): 8180 nM
- GI50 (RPMI-8226 [7]): 743 nM
- GI50 (MDA-MB-231 [8]): 2210 nM
- LC50 (NCI-H322M): 46700 nM
- GI50 (SN12C [9]): 2340 nM
- GI50 (OVCAR-4): 1750 nM
- GI50 (PC-3): 1520 nM
- LC50 (U-251 [10]): 5840 nM
- GI50 (MDA-MB-468 [11]): 1520 nM
- LC50 (HCC 2998 [12]): 6120 nM
- LC50 (MDA-MB-231 [13]): 53900 nM
- GI50 (M14 [14]): 1180 nM
- GI50 (SW-620): 892 nM
- LC50 (RXF 393): 7610 nM
- GI50 (ACHN): 1230 nM
- LC50 (NCI-H23): 8680 nM
- GI50 (NCI/ADR-RES [15]): 342 nM
- LC50 (K562 [16]): > 100000 nM
- LC50 (NCI-H522): 6360 nM
- LC50 (NCI/ADR-RES [17]): > 100000 nM
- LC50 (MOLT-4 [18]): > 100000 nM
- GI50 (DU-145): 1080 nM
- GI50 (EKVX): 1460 nM
- GI50 (K562 [19]): 1050 nM
- GI50 (CAKI-1): 440 nM
- LC50 (786-0 [20]): 6450 nM
- LC50 (HL-60(TB)): > 100000 nM
- LC50 (SR): > 100000 nM
- GI50 (SNB-19): 2000 nM
- LC50 (HOP-62): 18300 nM
- GI50 (IGROV-1 [21]): 836 nM
- GI50 (A498): 1160 nM
- LC50 (OVCAR-8): > 100000 nM
- GI50 (MDA-MB-435): 866 nM
- GI50 (MCF7): 1210 nM
- LC50 [22]: 74600 nM
- GI50 (786-0 [23]): 1380 nM
- LC50 (M14 [24]): 16500 nM
- LC50 (RPMI-8226 [25]): > 100000 nM
- GI50 (HCT-15): 1590 nM
- GI50 (CCRF-CEM): 320 nM
- GI50 (MOLT-4 [26]): 493 nM
- GI50 (COLO 205): 1100 nM
- GI50 (HCT-116): 382 nM
- LC50 (HT-29): > 100000 nM

SMILES: O=C(/C=C/c1ccc(CN(CCO)CCc2c[nH]c3ccccc23)cc1)NO [DACINOSTAT]
- GI50 (U-251 [1]): 773 nM
- GI50 (UACC-62 [2]): 379 nM
- GI50 (SF-268): 1530 nM
- LC50 (A549): 94600 nM
- LC50 (SN12C [3]): > 100000 nM
- LC50 (UACC-62 [4]): 6390 nM
- GI50 (OVCAR-3): 1110 nM
- GI50 (SF-539): 965 nM
- LC50 (KM12): 29900 nM
- LC50 (TK-10): > 100000 nM
- LC50 (IGROV-1 [6]): 48900 nM
- GI50 (RPMI-8226 [7]): 523 nM
- GI50 (MDA-MB-231 [8]): 1960 nM
- LC50 (NCI-H322M): > 100000 nM
- GI50 (SN12C [9]): 1620 nM
- GI50 (OVCAR-4): 3210 nM
- GI50 (PC-3): 1300 nM
- LC50 (U-251 [10]): 5820 nM
- GI50 (MDA-MB-468 [11]): 452 nM
- LC50 (MDA-MB-468 [27]): 94300 nM
- GI50 (M14 [14]): 849 nM
- GI50 (SW-620): 478 nM
- LC50 (RXF 393): 15300 nM
- GI50 (ACHN): 1100 nM
- LC50 (NCI-H23): > 100000 nM
- GI50 (NCI/ADR-RES [15]): 180 nM
- LC50 (K562 [16]): > 100000 nM
- LC50 (NCI/ADR-RES [17]): > 100000 nM
- LC50 (MOLT-4 [18]): 86900 nM
- GI50 (DU-145): 580 nM
- GI50 (EKVX): 1750 nM
- GI50 (K562 [19]): 550 nM
- GI50 (CAKI-1): 619 nM
- LC50 (786-0 [20]): 52400 nM
- LC50 (HL-60(TB)): > 100000 nM
- LC50 (SR): > 100000 nM
- GI50 (SNB-19): 1530 nM
- LC50 (HOP-62): > 100000 nM
- GI50 (IGROV-1 [21]): 187 nM
- GI50 (A498): 1110 nM
- LC50 (OVCAR-8): 92500 nM
- GI50 (MDA-MB-435): 537 nM
- GI50 (MCF7): 730 nM
- LC50 [22]: > 100000 nM
- GI50 (786-0 [23]): 2380 nM
- LC50 (M14 [24]): 93800 nM
- LC50 (RPMI-8226 [25]): > 100000 nM
- GI50 (HCT-15): 2070 nM
- GI50 (CCRF-CEM): 251 nM
- GI50 (MOLT-4 [26]): 311 nM
- GI50 (COLO 205): 1080 nM
- GI50 (HCT-116): 347 nM
- LC50 (HT-29): > 100000 nM
